Test results reported in ChEMBL document CHEMBL3580662, “(R)-2-Phenylpyrrolidine Substituted Imidazopyridazines: A New Class of Potent and Selective Pan-TRK Inhibitors” (ACS Med Chem Lett, 2015).
pIC50: −log10 of the molar value. Blank lines part the entries; values can stand above or below the compound they belong to.

Experiments:
[1] = Cytotoxicity against wild type mouse BA/F3 cells assessed as inhibition of cell proliferation after 48 hrs by luciferase reporter gene assay in presence of recombinant mouse IL3; type: functional, cell-based; details: BaF3, 48 h
Summary of the method: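 Parental wild-type Ba/F3 cells grown with IL-3; proliferation assay, IC50 in μM.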

[2] = Plasma clearance in Sprague-Dawley rat at 3 mg/kg, iv and 10 mg/kg, po; type: ADME, organism-based
Summary of the method: (§1)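 Male Sprague–Dawley rats dosed intravenously at 3 mg/kg and orally at 10 mg/kg, each as a solution in 75% PEG300/25% D5W. Plasma sampled for clearance, Vss, T1/2, oral AUC, Cmax and oral bioavailability F(%).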

[3] = Volume of distribution at steady state in Sprague-Dawley rat at 3 mg/kg, iv and 10 mg/kg, po; type: ADME, organism-based; details: in vivo, read-out: Vdss; summary of the method: as §1
[4] = Half life in Sprague-Dawley rat at 3 mg/kg, iv and 10 mg/kg, po; type: ADME, organism-based; details: in vivo; summary of the method: as §1
[5] = AUC in Sprague-Dawley rat at 10 mg/kg, po; type: ADME, organism-based; details: in vivo; summary of the method: as §1
[6] = Cmax in Sprague-Dawley rat at 10 mg/kg, po; type: ADME, organism-based; design: dose 10 mg/kg, route oral; details: in vivo; summary of the method: as §1
[7] = Oral bioavailability in Sprague-Dawley rat at 10 mg/kg; type: ADME, organism-based; details: in vivo; summary of the method: as §1
[8] = system: Rattus norvegicus; assay: Plasma clearance in Sprague-Dawley rat at 3 mg/kg, iv and 10 mg/kg, po relative to hepatic blood flow; type: ADME, organism-based; details: in vivo
[9] = biological target: BDNF/NT-3 growth factors receptor (Homo sapiens, UniProt Q16620); assay: Inhibition of TRKB (unknown origin) by scintillation proximity assay
Summary of the method: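 TRKB biochemical inhibition measured by scintillation proximity assay; IC50 reported.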

[10] = biological target: Tyrosine-protein kinase JAK2 (Homo sapiens, UniProt O60674); assay: Inhibition of Tel-fused JAK2 (unknown origin) expressed in mouse BA/F3 cells after 48 hrs by luciferase reporter gene assay in absence of recombinant mouse IL3; type: cell-based; details: baf3
[11] = Ratio of AUC in brain to AUC in plasma of Balb/C mouse at 20 mg/kg, po; type: ADME, organism-based; details: brain and plasma, read-out: Ratio AUC
[12] = Ratio of Cmax in brain to Cmax in plasma of Balb/C mouse at 20 mg/kg, po; type: ADME, organism-based; details: brain and plasma, read-out: BPR
[13] = Plasma clearance in Wistar rat at 3 mg/kg, iv and 10 mg/kg, po; type: ADME, organism-based
Summary of the method: (§2)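 Male Wistar rats given 3 mg/kg IV and 10 mg/kg PO, formulated as a solution in 75% PEG300/25% D5W. Plasma PK parameters derived: CL, Vss, T1/2, AUC and Cmax after oral dosing, and F(%).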

[14] = Volume of distribution at steady state in Wistar rat at 3 mg/kg, iv and 10 mg/kg, po; type: ADME, organism-based; details: in vivo, read-out: Vdss; summary of the method: as §2
[15] = Half life in Wistar rat at 3 mg/kg, iv and 10 mg/kg, po; type: ADME, organism-based; details: in vivo; summary of the method: as §2
[16] = AUC in Wistar rat at 10 mg/kg, po; type: ADME, organism-based; details: in vivo; summary of the method: as §2
[17] = Cmax in Wistar rat at 10 mg/kg, po; type: ADME, organism-based; design: dose 10 mg/kg, route oral; details: in vivo; summary of the method: as §2
[18] = Oral bioavailability in Wistar rat at 10 mg/kg; type: ADME, organism-based; details: in vivo; summary of the method: as §2
[19] = system: Rattus norvegicus; assay: Plasma clearance in Wistar rat at 3 mg/kg, iv and 10 mg/kg, po relative to hepatic blood flow; type: ADME, organism-based; details: in vivo
[20] = system: KM12; assay: Antitumor activity against human KM12 cells xenografted in CRL RNU nude rat assessed as induction of tumor regression at 50 mg/kg, po bid administered for 14 days relative to vehicle-treated control; type: functional
Summary of the method: (§3)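 Female CRL RNU nude rats transplanted with KM12 tumor tissue; dosing started 10 days postimplant, twice daily for 14 days at 6.25, 12.5, 25 or 50 mg/kg alongside vehicle. Efficacy read as tumor volume.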

[21] = system: KM12; assay: Antitumor activity against human KM12 cells xenografted in po dosed CRL RNU nude rat assessed as tumor growth inhibition administered as bid for 14 days; type: functional, organism-based; summary of the method: as §3
[22] = system: Rattus norvegicus; assay: Toxicity in CRL RNU nude rat xenografted with human KM12 cells assessed as increase in body weight at 25 to 50 mg/kg, po bid administered for 14 days measured on day 14 post last dose; type: organism-based; details: in vivo, 336 h

Chain of Tyrosine-protein kinase JAK2 (O60674 whole entry, looked up, the tested form may be a part): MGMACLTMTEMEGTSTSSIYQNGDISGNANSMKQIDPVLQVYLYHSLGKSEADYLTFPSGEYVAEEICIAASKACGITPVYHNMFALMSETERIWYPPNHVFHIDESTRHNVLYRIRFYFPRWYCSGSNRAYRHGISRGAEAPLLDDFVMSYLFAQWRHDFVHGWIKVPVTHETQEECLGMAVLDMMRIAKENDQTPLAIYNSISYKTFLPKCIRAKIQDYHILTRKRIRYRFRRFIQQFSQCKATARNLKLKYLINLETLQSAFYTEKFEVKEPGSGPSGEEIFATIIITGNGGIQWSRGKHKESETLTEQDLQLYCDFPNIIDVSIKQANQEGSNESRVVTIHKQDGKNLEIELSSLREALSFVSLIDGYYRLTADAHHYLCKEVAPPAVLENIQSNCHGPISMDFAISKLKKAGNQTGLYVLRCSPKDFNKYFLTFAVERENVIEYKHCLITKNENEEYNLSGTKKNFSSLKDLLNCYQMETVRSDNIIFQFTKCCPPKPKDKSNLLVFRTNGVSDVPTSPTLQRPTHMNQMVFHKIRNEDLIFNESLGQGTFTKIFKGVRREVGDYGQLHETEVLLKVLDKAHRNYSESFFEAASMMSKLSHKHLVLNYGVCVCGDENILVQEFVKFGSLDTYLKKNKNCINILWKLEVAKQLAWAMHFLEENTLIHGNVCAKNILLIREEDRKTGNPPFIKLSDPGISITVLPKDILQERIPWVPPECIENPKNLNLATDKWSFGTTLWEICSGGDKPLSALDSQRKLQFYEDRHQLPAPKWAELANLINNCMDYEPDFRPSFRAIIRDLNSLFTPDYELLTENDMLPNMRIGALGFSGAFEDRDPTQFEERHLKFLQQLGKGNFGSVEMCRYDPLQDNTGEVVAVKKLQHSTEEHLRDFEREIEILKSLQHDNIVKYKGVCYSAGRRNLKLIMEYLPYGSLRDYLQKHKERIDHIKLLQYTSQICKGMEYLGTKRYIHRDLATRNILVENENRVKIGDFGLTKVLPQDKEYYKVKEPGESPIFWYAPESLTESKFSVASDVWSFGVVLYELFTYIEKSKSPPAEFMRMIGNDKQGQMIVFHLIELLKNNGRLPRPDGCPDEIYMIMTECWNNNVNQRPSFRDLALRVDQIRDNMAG
Chain of BDNF/NT-3 growth factors receptor (Q16620 whole entry): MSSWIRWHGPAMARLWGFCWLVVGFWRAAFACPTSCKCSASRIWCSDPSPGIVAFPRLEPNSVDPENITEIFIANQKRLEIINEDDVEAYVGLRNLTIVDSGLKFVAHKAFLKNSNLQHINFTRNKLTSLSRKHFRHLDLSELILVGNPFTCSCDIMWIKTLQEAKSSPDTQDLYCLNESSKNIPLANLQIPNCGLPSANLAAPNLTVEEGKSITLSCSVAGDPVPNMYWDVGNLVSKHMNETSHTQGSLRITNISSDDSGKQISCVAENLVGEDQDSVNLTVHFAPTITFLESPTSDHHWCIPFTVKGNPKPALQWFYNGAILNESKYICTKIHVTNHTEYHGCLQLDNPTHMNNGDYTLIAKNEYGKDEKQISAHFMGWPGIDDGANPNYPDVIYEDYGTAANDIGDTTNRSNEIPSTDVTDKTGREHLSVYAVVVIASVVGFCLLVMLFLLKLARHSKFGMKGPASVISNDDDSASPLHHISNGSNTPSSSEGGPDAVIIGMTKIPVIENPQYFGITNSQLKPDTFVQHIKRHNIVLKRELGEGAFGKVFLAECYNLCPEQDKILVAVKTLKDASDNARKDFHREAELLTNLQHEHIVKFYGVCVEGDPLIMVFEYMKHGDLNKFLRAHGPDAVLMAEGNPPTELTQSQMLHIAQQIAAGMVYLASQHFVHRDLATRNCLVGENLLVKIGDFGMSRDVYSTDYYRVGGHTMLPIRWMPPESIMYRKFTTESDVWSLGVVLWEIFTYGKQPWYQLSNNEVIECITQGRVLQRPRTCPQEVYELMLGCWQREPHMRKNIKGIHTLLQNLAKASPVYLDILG

clearance [2]: 56.9 mL/min/kg
Vd [3]: 2.3 L/kg
half-life [4]: 49.8 min
AUC [5]: 0.659 µM·h
Cmax [6]: 110 nM
bioavailability [7]: 10%
CL [8]: 100%
Structure (SMILES): OC1CCN(c2cccc(-c3cnc4ccc(N5CCC[C@@H]5c5cccc(F)c5)nn34)n2)CC1
pIC50 [1]: < 5.00

Structure (SMILES): N#Cc1ccc(-c2cnc3ccc(N4CCCCC4c4cccc(F)c4)nn23)cc1 (racemic)
pIC50 [1]: < 5.00

pIC50 [9]: 7.08
pIC50 [10]: 5.33
Structure (SMILES): N#Cc1ccc(-c2cnc3ccc(NCc4ccccc4)nn23)cc1
pIC50 [1]: 5.15

clearance [2]: 45.5 mL/min/kg
Vd [3]: 2.4 L/kg
half-life [4]: 54 min
AUC [5]: 1.9 µM·h
Cmax [6]: 250 nM
bioavailability [7]: 26%
CL [8]: 82%
Kp [11]: 0.8
Kp [12]: 0.8
pIC50 [10]: 5.57
Structure (SMILES): O=C(O)CN1CCN(c2cc(-c3cnc4ccc(N5CCC[C@@H]5c5cccc(F)c5)nn34)ccn2)CC1
pIC50 [1]: 5.32

Structure (SMILES): N#Cc1ccc(-c2cnc3ccc(N4CCC[C@@H]4c4cccc(F)c4)nn23)cc1
pIC50 [1]: < 5.00

Structure (SMILES): N#Cc1ccc(-c2cnc3ccc(NCc4cccc(F)c4)nn23)cc1
pIC50 [1]: 5.41

pIC50 [10]: 5.17
Structure (SMILES): Fc1cccc([C@H]2CCCN2c2ccc3ncc(-c4ccccn4)n3n2)c1
pIC50 [1]: < 5.00

clearance [13]: 45.2 mL/min/kg
Vd [14]: 4.9 L/kg
half-life [15]: 96 min
AUC [16]: 1.88 µM·h
Cmax [17]: 215 nM
bioavailability [18]: 27%
CL [19]: 82%
Kp [11]: 0.2
Kp [12]: 0.2
pIC50 [10]: 5.25
Structure (SMILES): OC1CCN(c2cc(-c3cnc4ccc(N5CCC[C@@H]5c5cccc(F)c5)nn34)ccn2)CC1
pIC50 [1]: 5.23
Activity [20]: 20%
TGI [21]: Dose-dependent effect
Activity [22]: Toxic

Structure (SMILES): CN(Cc1ccccc1)c1ccc2ncc(-c3ccc(C#N)cc3)n2n1
pIC50 [1]: 5.23

Structure (SMILES): N#Cc1cccc(-c2cnc3ccc(NCc4ccccc4)nn23)c1
pIC50 [1]: < 5.00

Structure (SMILES): N#Cc1ccc(-c2cnc3ccc(N4CCCC4c4cccc(F)c4)nn23)cc1 (racemic)
pIC50 [1]: < 5.00

Structure (SMILES): N#Cc1ccc(-c2cnc3ccc(N4CCOCC4c4cccc(F)c4)nn23)cc1 (racemic)
pIC50 [1]: < 5.00

Structure (SMILES): N#Cc1ccc(-c2cnc3ccc(N4CCC[C@H]4c4cccc(F)c4)nn23)cc1
pIC50 [1]: 5.03

Structure (SMILES): O=C(Nc1ccc(-c2cnc3ccc(NCc4cccc(F)c4)nn23)cc1)C1CCOCC1
pIC50 [1]: 5.52

Structure (SMILES): NS(=O)(=O)c1ccc(-c2cnc3ccc(NCc4cccc(F)c4)nn23)cc1
pIC50 [1]: 5.60

Structure (SMILES): OCc1ccc(-c2cnc3ccc(NCc4cccc(F)c4)nn23)cc1
pIC50 [1]: 5.72

Structure (SMILES): COc1ccccc1CNc1ccc2ncc(-c3ccc(C#N)cc3)n2n1
pIC50 [1]: 6.00
